Here are results for one compound from ChEMBL document CHEMBL4334471, “Discovery of 1,8-disubstituted-[1,2,3]triazolo[4,5-c]quinoline derivatives as a new class of Hippo signaling pathway inhibitors” (Bioorg Med Chem Lett, 2019).

Molecules are shown by their SMILES.

For test [1], the target named is Tyrosine-protein kinase BTK (Homo sapiens) (UniProt Q06187). Kind of test: Inhibition of recombinant full length human BTK assessed as residual activity at 10 uM using KVEKIGEGTYGVVYK substrate incubated for 40 mins in presence of [gamma-33ATP] by scintillation counting based radiometry assay relative to control.
Chain of Tyrosine-protein kinase BTK (Homo sapiens) (Q06187 whole entry): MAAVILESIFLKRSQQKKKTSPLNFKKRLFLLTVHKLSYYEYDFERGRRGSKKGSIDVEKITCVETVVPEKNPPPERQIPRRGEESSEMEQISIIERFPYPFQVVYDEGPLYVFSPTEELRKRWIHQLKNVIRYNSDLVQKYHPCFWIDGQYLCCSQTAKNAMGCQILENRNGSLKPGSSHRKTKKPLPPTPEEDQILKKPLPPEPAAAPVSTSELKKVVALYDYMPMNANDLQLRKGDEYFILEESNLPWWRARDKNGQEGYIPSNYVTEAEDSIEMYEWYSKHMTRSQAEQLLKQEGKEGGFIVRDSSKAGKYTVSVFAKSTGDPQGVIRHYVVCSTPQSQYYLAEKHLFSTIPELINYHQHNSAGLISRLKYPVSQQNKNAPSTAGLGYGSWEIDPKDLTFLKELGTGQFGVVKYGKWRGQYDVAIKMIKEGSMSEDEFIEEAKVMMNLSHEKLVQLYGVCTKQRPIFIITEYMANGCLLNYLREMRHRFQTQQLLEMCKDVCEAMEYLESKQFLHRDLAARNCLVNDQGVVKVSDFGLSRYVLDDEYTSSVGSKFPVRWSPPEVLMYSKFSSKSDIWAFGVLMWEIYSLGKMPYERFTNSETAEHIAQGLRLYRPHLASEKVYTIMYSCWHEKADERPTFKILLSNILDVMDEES
The target in test [2] is Dual specificity protein kinase CLK1 (Homo sapiens) (UniProt P49759). Kind of test: Inhibition of recombinant human CLK1 (130 to end residues) assessed as residual activity at 10 uM using ERMRPRKRQGSVRRRV as substrate incubated 40 mins in presence of [gamma-33ATP] by scintillation counting based radiometry assay relative to control.
Chain of Dual specificity protein kinase CLK1 (Homo sapiens) (P49759 whole entry, looked up): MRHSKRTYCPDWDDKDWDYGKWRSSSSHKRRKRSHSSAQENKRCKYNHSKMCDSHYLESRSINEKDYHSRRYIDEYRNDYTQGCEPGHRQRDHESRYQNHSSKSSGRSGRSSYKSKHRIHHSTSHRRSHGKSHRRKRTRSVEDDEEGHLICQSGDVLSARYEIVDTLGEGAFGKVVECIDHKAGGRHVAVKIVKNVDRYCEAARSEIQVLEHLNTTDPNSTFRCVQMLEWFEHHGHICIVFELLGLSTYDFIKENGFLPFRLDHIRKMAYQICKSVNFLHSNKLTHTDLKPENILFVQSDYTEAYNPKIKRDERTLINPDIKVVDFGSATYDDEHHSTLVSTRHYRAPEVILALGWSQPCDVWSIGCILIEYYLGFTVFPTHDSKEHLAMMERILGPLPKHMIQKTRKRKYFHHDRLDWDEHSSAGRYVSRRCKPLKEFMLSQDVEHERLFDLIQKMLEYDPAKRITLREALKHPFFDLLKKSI
The target in test [3] is Proto-oncogene tyrosine-protein kinase Src (Homo sapiens) (UniProt P12931). The test can be described thus: Inhibition of recombinant human C-Src assessed as residual activity at 10 uM Cdc2 peptide as substrate incubated 40 mins in presence of [gamma-33ATP] by scintillation counting based radiometry assay relative to control.
For test [4], the target named is Serine/threonine-protein kinase 17B (Homo sapiens) (UniProt O94768). The test can be described thus: Inhibition of recombinant human DRAK2 assessed as residual activity at 10 uM using KKRPQRRYSNVF as substrate at 120 mins in presence of [gamma-33ATP] by scintillation counting based radiometry assay relative to control.
Test [5] deals with Dual specificity tyrosine-phosphorylation-regulated kinase 3 (Homo sapiens) (UniProt O43781). Kind of test: Inhibition of recombinant human DYRK3 assessed as residual activity at 10 uM using RRRFRPASPLRGPP as substrate at 40 mins in presence of [gamma-33ATP] by scintillation counting based radiometry assay relative to control.
Chain of Dual specificity tyrosine-phosphorylation-regulated kinase 3 (Homo sapiens) (O43781 whole entry): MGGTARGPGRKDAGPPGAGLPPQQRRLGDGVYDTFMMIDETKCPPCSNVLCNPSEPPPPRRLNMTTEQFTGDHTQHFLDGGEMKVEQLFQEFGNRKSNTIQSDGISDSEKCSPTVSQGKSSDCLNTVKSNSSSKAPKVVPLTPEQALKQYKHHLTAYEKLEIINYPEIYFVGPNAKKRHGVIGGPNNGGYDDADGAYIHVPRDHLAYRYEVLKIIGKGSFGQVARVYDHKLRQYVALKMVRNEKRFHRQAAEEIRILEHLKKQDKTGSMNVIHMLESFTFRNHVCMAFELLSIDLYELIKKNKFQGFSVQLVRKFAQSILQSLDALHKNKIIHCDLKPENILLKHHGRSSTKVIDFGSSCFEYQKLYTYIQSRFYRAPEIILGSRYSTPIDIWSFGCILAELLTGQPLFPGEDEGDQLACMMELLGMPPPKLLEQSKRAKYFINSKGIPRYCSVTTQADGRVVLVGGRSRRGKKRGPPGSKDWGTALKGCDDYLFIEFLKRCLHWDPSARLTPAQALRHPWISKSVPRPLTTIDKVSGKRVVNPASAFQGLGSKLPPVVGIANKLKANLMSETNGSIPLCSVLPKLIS
In test [6] the test system is Eukaryotic elongation factor 2 kinase (Homo sapiens), O00418 [H23R]. The test can be described thus: Inhibition of recombinant human eEF-2K H23R mutant (2 to end residues) assessed as residual activity at 10 uM using RKKFGESEKTKTK as substrate at 40 mins in presence of [gamma-33ATP] by scintillation counting based radiometry assay relative to control.
Chain of Eukaryotic elongation factor 2 kinase (Homo sapiens), O00418 [H23R] (O00418 whole entry H23R): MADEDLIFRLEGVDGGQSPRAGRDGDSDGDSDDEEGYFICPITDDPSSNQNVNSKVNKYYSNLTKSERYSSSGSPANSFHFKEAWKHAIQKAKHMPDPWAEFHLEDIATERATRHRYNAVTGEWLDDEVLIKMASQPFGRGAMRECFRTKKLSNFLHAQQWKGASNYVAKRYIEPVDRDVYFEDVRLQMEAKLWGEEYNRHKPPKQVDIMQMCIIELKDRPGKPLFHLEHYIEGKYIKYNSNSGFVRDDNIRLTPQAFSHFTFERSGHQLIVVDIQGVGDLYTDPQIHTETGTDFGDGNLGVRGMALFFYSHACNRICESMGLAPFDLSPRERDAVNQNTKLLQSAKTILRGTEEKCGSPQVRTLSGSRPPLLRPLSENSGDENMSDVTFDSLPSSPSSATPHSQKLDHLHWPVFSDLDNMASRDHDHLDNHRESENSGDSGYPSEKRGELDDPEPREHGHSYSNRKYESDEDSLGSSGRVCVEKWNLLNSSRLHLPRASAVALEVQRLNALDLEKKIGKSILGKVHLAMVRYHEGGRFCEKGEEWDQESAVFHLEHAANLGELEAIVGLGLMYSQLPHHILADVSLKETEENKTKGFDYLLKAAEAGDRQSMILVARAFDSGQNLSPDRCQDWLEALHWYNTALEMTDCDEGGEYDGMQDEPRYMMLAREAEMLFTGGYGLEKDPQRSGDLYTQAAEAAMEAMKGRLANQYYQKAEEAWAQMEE
For test [7], the system named is Epidermal growth factor receptor (Homo sapiens), P00533 [T790M]. Kind of test: Inhibition of recombinant human EGFR T790M mutant (696 to end residues) assessed as residual activity at 10 uM using poly(Glu, Tyr) 4:1 as substrate at 40 mins in presence of [gamma-33ATP] by scintillation counting based radiometry assay relative to control.
Test [8] deals with Ephrin type-A receptor 4 (Homo sapiens) (UniProt P54764). Kind of test: Inhibition of recombinant human EphA4 (601 to 892 residues) assessed as residual activity at 10 uM using poly(Glu, Tyr) 4:1 as substrate at 40 mins in presence of [gamma-33ATP] by scintillation counting based radiometry assay relative to control.
The subject of test [9] is Glycogen synthase kinase-3 alpha (Homo sapiens), P49840 [UNDEFINED MUTATION]. Kind of test: Inhibition of human GSK-3alpha S449A mutant (2 to end residues) assessed as residual activity at 10 uM using phospho GS2 peptide as substrate after 40 mins by [gamma-33ATP] radiometric assay.
In test [10] the target is Inhibitor of nuclear factor kappa-B kinase subunit alpha (Homo sapiens) (UniProt O15111). The test can be described thus: Inhibition of full length human IKKalpha assessed as residual activity at 10 uM using peptide as substrate after 40 mins by [gamma-33ATP] radiometric assay relative to control.
The target of test [11] is Tyrosine-protein kinase JAK1 (Homo sapiens) (UniProt P23458). Kind of test: Inhibition of human JAK1 (866 to end residues) assessed as residual activity at 10 uM using GEEPLYWSFPAKKK as substrate after 40 mins by [gamma-33ATP] radiometric assay relative to control.
Test [12] has as its target Serine/threonine-protein kinase STK11 (Homo sapiens) (UniProt Q15831). The test can be described thus: Inhibition of recombinant human LKB1 assessed as residual activity at 10 uM using LSNLYHQGKFLQT as substrate after 40 mins in presence of [gamma-33ATP] by scintillation counting based radiometry assay relative to control.
The species entered for a further test is Homo sapiens. Kind of test: Inhibition of recombinant human MARK1 T20S mutant (2 to end residues) assessed as residual activity at 10 uM using KKKVSRSGLYRSPSMPENLNRPR as substrate incubated for 40 mins in presence of [gamma-33ATP by scintillation counting based radiometry assay relative to control.
Test [13] has as its target Serine/threonine-protein kinase 4 (Homo sapiens) (UniProt Q13043). The test can be described thus: Inhibition of recombinant full-length human MST1 assessed as residual activity at 10 uM using KKSRGDYMTMQIG as substrate measured after 40 mins in presence of [gamma33P]ATP by scintillation counting based radiometry assay relative to control. The procedure, abridged: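 Outsourced kinase profiling of MST1 by a commercial service (Eurofins); activity reported as mean ± SEM of 2 replicates.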

Test [14] deals with Serine/threonine-protein kinase Nek11 (Homo sapiens) (UniProt Q8NG66). Kind of test: Inhibition of recombinant full length human NEK11 assessed as residual activity at 10 uM using myelin basic protein as substrate measured after 40 mins in presence of [gamma33P]ATP by scintillation counting based radiometry assay relative to control.
Chain of Serine/threonine-protein kinase Nek11 (Homo sapiens) (Q8NG66 whole entry): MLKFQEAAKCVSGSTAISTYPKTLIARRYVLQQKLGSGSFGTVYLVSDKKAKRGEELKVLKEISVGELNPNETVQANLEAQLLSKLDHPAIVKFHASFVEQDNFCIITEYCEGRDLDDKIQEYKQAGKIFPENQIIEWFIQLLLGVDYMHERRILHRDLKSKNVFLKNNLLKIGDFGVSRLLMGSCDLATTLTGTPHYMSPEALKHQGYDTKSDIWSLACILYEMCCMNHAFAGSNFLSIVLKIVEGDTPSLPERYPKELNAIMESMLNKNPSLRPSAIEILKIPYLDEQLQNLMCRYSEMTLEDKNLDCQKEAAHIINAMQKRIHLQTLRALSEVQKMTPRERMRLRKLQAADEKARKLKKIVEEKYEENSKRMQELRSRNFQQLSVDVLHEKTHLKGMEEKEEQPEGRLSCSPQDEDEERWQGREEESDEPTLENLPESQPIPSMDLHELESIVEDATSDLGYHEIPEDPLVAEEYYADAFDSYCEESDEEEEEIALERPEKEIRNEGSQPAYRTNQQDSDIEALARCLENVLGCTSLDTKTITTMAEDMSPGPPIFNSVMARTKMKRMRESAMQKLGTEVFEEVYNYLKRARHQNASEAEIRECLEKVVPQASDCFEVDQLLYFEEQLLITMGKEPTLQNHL
For test [15], the target named is NUAK family SNF1-like kinase 2 (Homo sapiens) (UniProt Q9H093). The test can be described thus: Inhibition of recombinant human full length NUAK2 assessed as residual activity at 10 uM using KKKVSRSGLYRSPSMPENLNRPR as substrate measured after 40 mins in presence of [gamma33P]ATP by scintillation counting based radiometry assay relative to control.
Chain of NUAK family SNF1-like kinase 2 (Homo sapiens) (Q9H093 whole entry): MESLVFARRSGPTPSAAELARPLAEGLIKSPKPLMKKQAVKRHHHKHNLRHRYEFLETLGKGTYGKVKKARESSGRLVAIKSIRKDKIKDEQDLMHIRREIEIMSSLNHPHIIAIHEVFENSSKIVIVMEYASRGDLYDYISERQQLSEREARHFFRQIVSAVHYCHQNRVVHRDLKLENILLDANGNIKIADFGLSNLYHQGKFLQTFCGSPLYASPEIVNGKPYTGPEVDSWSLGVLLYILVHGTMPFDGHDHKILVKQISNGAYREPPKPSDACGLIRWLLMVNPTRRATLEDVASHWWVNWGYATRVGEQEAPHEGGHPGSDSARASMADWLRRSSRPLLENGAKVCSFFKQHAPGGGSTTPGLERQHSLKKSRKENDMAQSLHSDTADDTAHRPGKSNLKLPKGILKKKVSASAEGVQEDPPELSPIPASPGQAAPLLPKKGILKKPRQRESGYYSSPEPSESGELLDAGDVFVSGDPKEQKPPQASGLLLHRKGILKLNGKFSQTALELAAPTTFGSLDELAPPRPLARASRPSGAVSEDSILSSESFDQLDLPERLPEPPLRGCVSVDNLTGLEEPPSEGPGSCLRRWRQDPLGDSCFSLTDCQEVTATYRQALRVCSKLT
Test [16] has as its target [Pyruvate dehydrogenase (acetyl-transferring)] kinase isozyme 4, mitochondrial (Homo sapiens) (UniProt Q16654). The test can be described thus: Inhibition of recombinant human full length PDHK4 assessed as residual activity at 10 uM using KKKYHGHSMSDPGVSYRT as substrate incubated for 40 mins in presence of [gamma33P]ATP by scintillation counting based radiometry assay relative to control.

For test [17], the system named is Phosphorylase b kinase gamma catalytic chain, liver/testis isoform (Homo sapiens), P15735 [F290L]. Kind of test: Inhibition of recombinant human PhKgamma2 F290L mutant (1 to 301 residues) assessed as residual activity at 10 uM using KKLNRTLSFAEPG as substrate incubated for 40 mins in presence of [gamma33P]ATP by scintillation counting based radiometry assay relative to control.

The target in test [18] is Tyrosine-protein kinase receptor TYRO3 (Homo sapiens) (UniProt Q06418). Kind of test: Inhibition of recombinant human RSE (451 to end residues) assessed as residual activity at 10 uM using KVEKIGEGTYGVVYK as substrate incubated for 40 mins in presence of [gamma33P]ATP by scintillation counting based radiometry assay relative to control.
Test [19] addresses Tyrosine-protein kinase Srms (Homo sapiens) (UniProt Q9H3Y6). Kind of test: Inhibition of recombinant human SRMS assessed as residual activity at 10 uM presence of [gamma33P]ATP by scintillation counting based radiometry assay relative to control.
In test [20] the target is Tyrosine-protein kinase Yes (Homo sapiens) (UniProt P07947). The test can be described thus: Inhibition of recombinant full-length human Yes assessed as residual activity at 10 uM using poly(Glu, Tyr) 4:1 as substrate incubated for 40 mins in presence of [gamma33P]ATP by scintillation counting based radiometry assay relative to control.
Chain of Tyrosine-protein kinase Yes (Homo sapiens) (P07947 2-543 limits assumed): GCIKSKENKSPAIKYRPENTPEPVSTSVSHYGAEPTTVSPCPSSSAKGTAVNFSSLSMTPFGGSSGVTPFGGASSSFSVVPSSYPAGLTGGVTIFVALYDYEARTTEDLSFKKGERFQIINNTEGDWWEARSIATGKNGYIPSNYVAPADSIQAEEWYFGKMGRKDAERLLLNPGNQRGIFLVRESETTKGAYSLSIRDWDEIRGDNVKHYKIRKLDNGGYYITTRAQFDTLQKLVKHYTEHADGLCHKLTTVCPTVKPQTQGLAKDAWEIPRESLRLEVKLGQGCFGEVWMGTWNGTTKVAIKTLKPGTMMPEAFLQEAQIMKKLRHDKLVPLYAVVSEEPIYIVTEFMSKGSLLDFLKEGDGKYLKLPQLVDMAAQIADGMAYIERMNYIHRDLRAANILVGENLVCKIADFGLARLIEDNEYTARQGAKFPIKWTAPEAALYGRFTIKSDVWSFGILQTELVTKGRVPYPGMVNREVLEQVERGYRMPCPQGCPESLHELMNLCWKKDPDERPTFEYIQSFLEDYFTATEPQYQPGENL

Chain of Glycogen synthase kinase-3 alpha (Homo sapiens), P49840 [UNDEFINED MUTATION] (P49840 whole entry, looked up, stated change not applied): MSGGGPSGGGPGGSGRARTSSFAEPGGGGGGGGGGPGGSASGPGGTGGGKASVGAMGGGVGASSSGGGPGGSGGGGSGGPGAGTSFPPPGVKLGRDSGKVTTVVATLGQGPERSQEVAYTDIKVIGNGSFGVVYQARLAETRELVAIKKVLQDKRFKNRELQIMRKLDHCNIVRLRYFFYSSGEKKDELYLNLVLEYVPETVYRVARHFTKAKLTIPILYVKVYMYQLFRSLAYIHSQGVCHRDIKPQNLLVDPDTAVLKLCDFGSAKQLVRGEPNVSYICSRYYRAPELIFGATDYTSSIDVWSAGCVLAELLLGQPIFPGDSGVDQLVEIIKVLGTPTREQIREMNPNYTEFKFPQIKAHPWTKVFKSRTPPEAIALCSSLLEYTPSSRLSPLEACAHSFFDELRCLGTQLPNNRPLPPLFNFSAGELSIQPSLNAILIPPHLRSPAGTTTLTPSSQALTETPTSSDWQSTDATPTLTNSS

For the compound `C[C@@H](c1ccccc1)n1nnc2cnc3ccc(-c4cnc5[nH]ccc5c4)cc3c21`, the Activity in [1] was 17%; in test [2], 38%; in test [3], 27%; in test [4], 64%; in test [5] it was 79%; in [6] it was 129%. The Activity is 59% in test [7]; 81% in test [8]; 79% in test [9]; 90% in test [10]; 47% in test [11]; 91% in test [12]. For the same compound, the Activity in the test filed under Homo sapiens came to 76%; in [13], 73%; in test [14], 103%; in test [15], 105%; in test [16] it was 69%; in test [17], 65%. In addition, the Activity came to 89% in test [18], 30% in [19] and 3% in test [20].
